UHRF1 MBD2 ctr: UHRF1 methylated DNA binding inhibitors, primary screen, counter-screen for MBD2 inhibitor project, biochemical, TR-FRET, human UHRF1, single concentration; inhibition, % at 4.4 µM; E3 ubiquitin-protein ligase UHRF1 (Homo sapiens), Q96T88; UHRF1 binding to methylated oligo; actives 0.75% (n = 370,000);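 further: UHRF1 SRA domain binding a hemimethylated CpG hairpin DNA probe; 0% = median of test compound wells and 100% = reference inhibitor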
TDP2 inh: human TDP2 enzyme inhibitors, primary screen, biochemical, epi absorbance, recombinant enzyme; actives 0.34% (n = 370,000); inhibition, % at 12.8 µM; T5PNP hydrolysis, p-nitrophenol absorbance 415 nm; Tyrosyl-DNA phosphodiesterase 2 (Homo sapiens), O95551;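 active means inhibition above the mean of all tested compounds plus 3 SD, set per campaign, cut at about 25% in these data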;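 further: 0% = DMSO with enzyme and 100% = buffer with substrate but no TDP2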
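Assay system: Recombinant human TDP2 | Quantity: 120 nM TDP2 per well | Incubation: 2 h at 37 °C | Signal: Epi absorbance | Evaluation: Percent inhibition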
LEDGF integ inh: blockers of LEDGF/p75-dependent integrase strand transfer – biochemical, TR-FRET, high throughput, primary screen; inhibition, % at 3.7 µM; HIV-1 integrase (with human LEDGF/p75); TR-FRET IN-LEDGF/p75 DNA integration, Eu/Cy5; actives 0.64% (n = 370,000);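 active means inhibition above the screen-wide mean plus 3 SD, cut at about 13% in these data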;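 further: signal is the Cy5 over europium emission ratio at 671 and 618 nm; 0% = plate median of compound wells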
NSD2 HMT inh: NSD2 histone methyltransferase inhibitors, primary screen, biochemical, AlphaScreen, single concentration, set 2; NSD2 peptide methylation, 120 min; Histone-lysine N-methyltransferase NSD2 (Homo sapiens), O96028; AID 743445, 2014; actives 0.54% (n = 310,000); inhibition, % at 12.5 µM; in the data active means inhibition above about 50%
MBD2 DNA inh: inhibitors of MBD2 binding to methylated DNA, primary screen, biochemical, TR-FRET, DNA-binding domain, human. MBD2 binding to methylated oligonucleotide. actives 0.31% (n = 370,000). inhibition, % at 4.4 µM. Methyl-CpG-binding domain protein 2 (Homo sapiens), Q9UBB5. AID 686964, 2013; in the data active means inhibition above about 13%
CASP6 VEID inh: human caspase-6 inhibitors, primary screen, biochemical, VEID-R110 fluorescence, single point, set 2; purified caspase-6, Z-VEID-R110 cleavage fluorescence; inhibition, % at 12.5 µM; actives 0.53% (n = 350,000);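 active means mean inhibition across replicates at least about 35%, with every replicate also reaching that limit, limit read from the data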;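 further: 0% = median of neutral control wells and 100% = no fluorescence left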
UHRF1 ctr MBD2: UHRF1 methylated DNA binding inhibitors, counter-screen for MBD2 inhibitor project, biochemical, TR-FRET, human UHRF1; shares compounds with MBD2 DNA inh; actives 25% (n = 1,000); inhibition, % at 4.4 µM; AID 720530, 2013; UHRF1 binding to methylated oligonucleotide;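 further: UHRF1 SRA domain binding a labeled hemimethylated CpG hairpin DNA; 0% = vehicle only and 100% = reference inhibitor with vehicle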
MBD2 confirm: inhibitors of MBD2 binding to methylated DNA, confirmation, biochemical, TR-FRET, DNA-binding domain, human. actives 26% (n = 1,000). AID 720531, 2013. TR-FRET MBD2-DBD binding to methylated oligonucleotide. inhibition, % at 4.4 µM. shares compounds with MBD2 DNA inh; in the data active means inhibition above about 14%
IN multimer up: HIV-1 IN multimer formation enhancers, counter-screen for LEDGF/p75 integration inhibitor project, biochemical, TR-FRET; shares compounds with LEDGF integ inh; TR-FRET HIV-1 integrase multimerization; activation, % at 7.7 µM; actives 17% (n = 2,000); in the data active means activation above about 8.9%
TRFRET interf: TR-FRET optical interference artefacts, confirmation, artefact control for LEDGF/p75-dependent integration inhibitor project, biochemical, HIV-1 IN multimerization; shares compounds with LEDGF integ inh; TR-FRET optical interference counterscreen; inhibition, % at 7.7 µM; 2,000 tested, under 10 active;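 active means inhibition above the mean over all tested compounds plus 3 SD, which no compound reached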;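 further: 0% = integrase with antibodies and DMSO and 100% = antibodies without integrase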
IN-LEDGF confirm: inhibitors of HIV-1 IN-LEDGF/p75 DNA integration, confirmation, biochemical, TR-FRET; TR-FRET LEDGF/p75-dependent HIV-1 integration; actives 36% (n = 2,000); inhibition, % at 3.7 µM; shares compounds with LEDGF integ inh; AID 1053136, 2014; in the data active means inhibition above about 14%
An asterisk follows results filed as active; · = no result given. Shown are actives, neighbours in structure and some others; about 1.9% of the full set was active somewhere. Unless noted, no stated cut-off is given here; in the data, active means inhibition above about 21%; inactive means the rest.

SMILES | UHRF1 MBD2 ctr | TDP2 inh | LEDGF integ inh | NSD2 HMT inh | MBD2 DNA inh | CASP6 VEID inh | UHRF1 ctr MBD2 | MBD2 confirm | IN multimer up | TRFRET interf | IN-LEDGF confirm
CN(C)CC#Cc1ccc([C@H]2[C@H](CO)N3C(=O)CN(C(=O)c4cccc(F)c4)C[C@@H]23)cc1 | · | · | · | · | · | -17 | · | · | · | · | ·
C[C@H]1CN([C@@H](C)CO)C(=O)Cc2cc(NC(=O)CCN3CCOCC3)ccc2O[C@H]1CN(C)C(=O)NC1CCCCC1 | · | · | · | · | · | -1 | · | · | · | · | ·
C=C(C)C(=O)Nc1cccc(C2=NOC3(C2)C[C@H](C(N)=O)N(C(=O)/C=C/C)C3)c1 (some centres not stated) | 82* | -21 | 26* | · | 46* | 53* | 73* | 48* | 19* | -96 | 34*
O=C(Nc1nc(-c2ccccc2)cs1)c1ccc(=O)[nH]c1 | 4 | -4 | 4 | 0 | 0 | 0 | · | · | · | · | ·
COc1cccc(C=NNc2nnc(NN=Cc3cccc(OC)c3OC)c3ccccc23)c1OC | -2 | 9 | 1 | 2 | 2 | -1 | · | · | · | · | ·
N#C/C(=C\c1cc(O)c(O)c(O)c1)C(N)=O | 47* | -2 | 68* | · | 32* | 27 | 3 | -11 | 31* | -154 | 31*
O=C(NC(=S)Nc1ccc(Br)cn1)c1cccs1 | 37* | -2 | 19* | 2 | 14* | -1 | 4 | 0 | -3 | 9 | -1
COc1cc(/C=C(\C#N)C(=O)c2ccc(O)c(O)c2)cc(I)c1O | 58* | 12 | 90* | · | 22* | 63* | 3 | -6 | 22* | -108 | 82*
O=C(CSc1nnc(-c2ccco2)c(-c2ccco2)n1)c1ccccc1 | 58* | -3 | 57* | 4 | 17* | 6 | 19 | 3 | 4 | -20 | 26*
C[C@H]1CN([C@@H](C)CO)C(=O)Cc2cc(NS(=O)(=O)c3ccccc3)ccc2O[C@@H]1CN(C)Cc1ccc(Oc2ccccc2)cc1 | · | · | · | · | · | 2 | · | · | · | · | ·
S=C(NC1CC1)SCc1ccco1 | 54* | 1 | 35* | -2 | 24* | 53* | 8 | 2 | 0 | 0 | 2

Compound activity deposited in PubChem BioAssay by several laboratories.
